Assay [1] is described as follows: Cytotoxicity against human NTUB1 cells after 72 hrs by MTT assay. Format: functional, cell-based. The following applies: NTUB1, 72 h. A digest of the protocol: (§1)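 MTT assay: 1800 cells/well plated, overnight at 37 °C, then graded concentrations for 72 h at 37 °C. MTT added for 3 h, plates centrifuged, formazan dissolved in DMSO, absorbance read at 540 nm. Viability as percent of control; IC50 by median-effect analysis, mean ± SD. Cells grown in RPMI 1640 with 10% FBS.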

Assay [2] relates to PC-3. Briefly: Cytotoxicity against human PC3 cells after 72 hrs by MTT assay. Format: functional, cell-based. The settings on record: PC-3, 72 h. A digest of the protocol:
as §1

The subject of assay [3] is NTUB1. Description: Antimitotic activity in human NTUB1 cells assessed as appearance of rounded and dead cells at 10 nM after 24 hrs. Format: functional, cell-based. An outline of the steps:
(§2)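 NTUB1 cells at 7×10^5 cells per 10 cm dish, treated 24 h; medium-only control. Cell rounding and death scored by light-microscopic morphology.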

Assay [4] relates to NTUB1. Briefly: Antimitotic activity in human NTUB1 cells assessed as accumulation of mitotic arrest cells at 10 nM after 24 hrs by DAPI staining-based microscopic analysis. Format: functional, cell-based. A digest of the protocol:
(§3)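 NTUB1 cells seeded on serum-coated coverslips (10⁵ cells/well), incubated overnight, then treated 24 h. Fixed in 2% formaldehyde/PBS 20 min and permeabilized in cold methanol 3 min. Stained overnight with anti-α-tubulin primary, then rhodamine goat anti-rabbit secondary with 1 µg/mL DAPI for 1 h at room temperature. Mounted in 80% glycerol/PBS and examined by fluorescence microscopy; untreated medium control.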

The test system of assay [5] is NTUB1. Description: Inhibition of alpha-tubulin assembly in human NTUB1 cells at 10 nM after 24 hrs by DAPI staining-based microscopic analysis. Format: cell-based. An outline of the steps:
as §3

Assay [6] in a line: Cell cycle arrest in human NTUB1 cells assessed as accumulation at G1 phase at 3 uM after 24 hrs by propidium iodide staining-based FACS analysis. The class given is functional. An outline of the steps: (§4)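 Cells (6×10^5 plated) treated 24 h; 20 µM cisplatin as reference, medium-only control. Harvested by trypsinization, PBS-washed, fixed overnight in ice-cold methanol at −20 °C. Stained 30 min at room temperature in PBS with 50 µg/mL propidium iodide plus 50 µg/mL RNase A. DNA content by FACScan flow cytometry; sub-G1 taken as apoptosis. Representative of three independent experiments.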

A short description of assay [7]: Cell cycle arrest in human NTUB1 cells assessed as accumulation at S phase at 3 uM after 24 hrs by propidium iodide staining-based FACS analysis. Format: functional. A digest of the protocol:
as §4

A short description of assay [8]: Cell cycle arrest in human NTUB1 cells assessed as accumulation at G1 phase at 1 uM after 24 hrs by propidium iodide staining-based FACS analysis. Format: functional. A digest of the protocol:
as §4

The test system of assay [9] is PC-3. Briefly: Cell cycle arrest in human PC3 cells assessed as accumulation at G1 phase at 3 uM after 24 hrs by propidium iodide staining-based FACS analysis. Format: functional. A digest of the protocol:
as §4

For assay [10], the system named is PC-3. Description: Cell cycle arrest in human PC3 cells assessed as accumulation at G2/M phase at 3 uM after 24 hrs by propidium iodide staining-based FACS analysis. The class given is functional. An outline of the steps:
as §4

For assay [11], the system named is NTUB1. Briefly: Antimitotic activity in human NTUB1 cells assessed as accumulation of mitotic arrest cells at 0.3 to 1 uM after 24 hrs by DAPI staining-based microscopic analysis. Format: functional, cell-based. An outline of the steps:
as §3

The test system of assay [12] is NTUB1. Briefly: Inhibition of alpha-tubulin assembly in human NTUB1 cells at 0.3 to 1 uM after 24 hrs by DAPI staining-based microscopic analysis. The class given is cell-based. An outline of the steps: as §3
Assay [13] can be described thus: Cell cycle arrest in human NTUB1 cells assessed as accumulation at S phase at 1 uM after 24 hrs by propidium iodide staining-based FACS analysis. Format: functional. An outline of the steps:
as §4

For assay [14], the system named is PC-3. Briefly: Cell cycle arrest in human PC3 cells assessed as accumulation at G1 phase at 1 uM after 24 hrs by propidium iodide staining-based FACS analysis. The class given is functional. An outline of the steps: as §4
The subject of assay [15] is NTUB1. Briefly: Inhibition of alpha-tubulin assembly in human NTUB1 cells at 10 to 100 uM after 6 hrs by Western blot analysis. Format: cell-based. A digest of the protocol: (§5)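 NTUB1 cells (1×10^6 per dish) treated 6 h; 500 nM paclitaxel reference. Lysed in Tris-HCl pH 6.8 buffer with MgCl2, EGTA, 0.5% NP-40 and protease/phosphatase inhibitors. Centrifuged 15,000g, 10 min, 4 °C to separate soluble (supernatant) from polymerized (pellet) tubulin. Fractions run on 10% SDS-PAGE and immunoblotted for α-tubulin, β-actin as control, chemiluminescent detection.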

A short description of assay [16]: Cell cycle arrest in human NTUB1 cells assessed as accumulation at sub-G1 phase at 3 uM after 24 hrs by propidium iodide staining-based FACS analysis. Format: functional. A digest of the protocol: as §4
A short description of assay [17]: Cell cycle arrest in human NTUB1 cells assessed as accumulation at sub-G1 phase at 1 uM after 24 hrs by propidium iodide staining-based FACS analysis. The class given is functional. An outline of the steps: as §4
Assay [18] is described as follows: Cell cycle arrest in human NTUB1 cells assessed as accumulation at G2/M phase at 3 uM after 24 hrs by propidium iodide staining-based FACS analysis. The class given is functional. An outline of the steps:
as §4

Assay [19] deals with PC-3. Description: Cell cycle arrest in human PC3 cells assessed as accumulation at sub-G1 phase at 3 uM after 24 hrs by propidium iodide staining-based FACS analysis. The class given is functional. A digest of the protocol: as §4
Assay [20] in a line: Cell cycle arrest in human NTUB1 cells assessed as accumulation at G2/M phase at 1 uM after 24 hrs by propidium iodide staining-based FACS analysis. Format: functional. A digest of the protocol: as §4
Assay [21] has as its system NTUB1. Briefly: Stabilization GDP-bound alpha-tubulin in human NTUB1 cells assessed as microtubule disassembly at 10 uM after 6 hrs by Western blot analysis. Format: cell-based. A digest of the protocol:
as §5

Assay [22] has as its system PC-3. Description: Cell cycle arrest in human PC3 cells assessed as accumulation at G2/M phase at 1 uM after 24 hrs by propidium iodide staining-based FACS analysis. Format: functional. An outline of the steps:
as §4

For assay [23], the system named is PC-3. Briefly: Cell cycle arrest in human PC3 cells assessed as accumulation at S phase at 1 uM after 24 hrs by propidium iodide staining-based FACS analysis. The class given is functional. A digest of the protocol:
as §4

The test system of assay [24] is NTUB1. Briefly: Stabilization GDP-bound alpha-tubulin in human NTUB1 cells assessed as microtubule disassembly at 500 nM after 6 hrs by Western blot analysis. Format: cell-based. An outline of the steps: as §5
The subject of assay [25] is PC-3. Description: Cell cycle arrest in human PC3 cells assessed as accumulation at sub-G1 phase at 1 uM after 24 hrs by propidium iodide staining-based FACS analysis. Format: functional. A digest of the protocol:
as §4

Assay [26] deals with NTUB1. Briefly: Antimitotic activity in human NTUB1 cells assessed as appearance of rounded and dead cells at 0.3 to 3 uM after 24 hrs. The class given is functional, cell-based. A digest of the protocol: as §2
For assay [27], the system named is NTUB1. Briefly: Stabilization GDP-bound alpha-tubulin in human NTUB1 cells assessed as microtubule disassembly at 50 to 100 uM after 6 hrs by Western blot analysis. The class given is cell-based. An outline of the steps: as §5
In assay [28] the test system is PC-3. Briefly: Cell cycle arrest in human PC3 cells assessed as accumulation at S phase at 3 uM after 24 hrs by propidium iodide staining-based FACS analysis. The class given is functional. A digest of the protocol: as §4

The values below come from ChEMBL document CHEMBL1157660, “Synthesis and biological evaluation of 2',5'-dimethoxychalcone derivatives as microtubule-targeted anticancer agents” (Bioorg Med Chem, 2010).

pIC50: −log10 of the molar value. Activity calls are given as the source filed them. No cut-off for these calls is given here. Bounds are passed on as bounds.

As to `COc1ccc(OC)c(C(=O)/C=C/c2ccc(C(=O)OCC=C(C)C)cc2)c1`, the pIC50 was 4.87 in assay [1] and less than 4.30 in [2].
In the case of `COc1ccc(OC)c(C(=O)/C=C/c2ccc(C(=O)OC(C)C)cc2)c1`, the pIC50 was 5.35 in assay [1] and 5.17 in assay [2].
Regarding `COc1ccc(OC)c(C(=O)/C=C/c2ccc(C(=O)O)cc2)c1`, the figures for the pIC50 in assay [1] and in assay [2] were 5.24 and 5.14, respectively.
In the case of `CCNC(=O)c1ccc(/C=C/C(=O)c2cc(OC)ccc2OC)cc1`, the pIC50 in assay [1] is 5.42; in assay [2], 5.38.
As for `COC(=O)c1ccc(/C=C/C(=O)c2cc(OC)ccc2OC)cc1`, the pIC50 in assay [1] is 5.45; in [2], 5.31.
As for `COc1ccc(OC)c(C(=O)/C=C/c2ccc(C(=O)OCc3ccccc3)cc2)c1`, the pIC50 in assay [1] was 4.88; in [2] it was 4.75.
Take `CCCOC(=O)c1ccc(/C=C/C(=O)c2cc(OC)ccc2OC)cc1`: the pIC50 in [1] is 5.22; in assay [2] it was 4.57.
For `CNC(=O)c1ccc(/C=C/C(=O)c2cc(OC)ccc2OC)cc1`, in that order: 5.66 and 5.67.
In the case of `CCCNC(=O)c1ccc(/C=C/C(=O)c2cc(OC)ccc2OC)cc1`, the values for the pIC50 in assay [1] and in assay [2] were 5.65 and 5.82, respectively.
As to `CCN(CC)C(=O)c1ccc(/C=C/C(=O)c2cc(OC)ccc2OC)cc1`, the pIC50 in assay [1] is 5.57; in [2], 5.42.
With `CCOC(=O)c1ccc(/C=C/C(=O)c2cc(OC)ccc2OC)cc1`, the negative-log IC50 (pIC50) in assay [1] was 5.35; in [2], 5.24.
For `COc1ccc(OC)c(C(=O)/C=C/c2ccc(C(=O)NC3CCCCC3)cc2)c1`, in that order: 5.65 and 5.20.
Turning to `COc1ccc(OC)c(C(=O)/C=C/c2ccc(C(=O)N(C)C)cc2)c1`, the results for the pIC50 in [1] and in assay [2] were 5.41 and 5.34, respectively.
Consider `CC(=O)O[C@H]1C(=O)[C@@]2(C)[C@H]([C@H](OC(=O)c3ccccc3)[C@]3(O)C[C@H](OC(=O)[C@H](O)[C@@H](NC(=O)c4ccccc4)c4ccccc4)C(C)=C1C3(C)C)[C@]1(OC(C)=O)CO[C@@H]1C[C@@H]2O`, for which the outcome in assay [3] and in assay [4] was Active. Also, the inhibition entry in assay [5] was “inactive”.
For `COc1ccc(OC)c(C(=O)/C=C/c2ccc(C(=O)N(C)CCO)cc2)c1`, the values for the pIC50 in assay [1] and in assay [2] were 5.35 and 5.24, respectively.
As to `COc1ccc(OC)c(C(=O)/C=C/c2ccc(C(=O)O)s2)c1`, in assay [1], the negative logarithm of the IC50 (pIC50) is less than 4.30.
For `COc1ccc(OC)c(C(=O)/C=C/c2ccc(C(=O)N3CCCC3)cc2)c1`, the Activity in assay [6] stood at 7.03%; in assay [7] it was 11.3%; in assay [8] it was 46.6%; in [9], 18.44%; in assay [10], 27.69%; in assay [13], 28.8%. In addition, the Activity came to 45.81% in assay [14]; 61% in [16]; 2.16% in assay [17]; 18.3% in assay [18]; 24.45% in assay [19]; 20.4% in assay [20]. For the same compound, the Activity in [22] is 14.02%; in [23] it was 25.28%; in assay [25], 7.8%; in [27], “Dose-dependent effect”; in [28], 21.83%. Also, the result in assay [11], in assay [24] and in assay [26] was Active. In addition, in assay [12], the inhibition result is “Active”. The inhibition result in assay [15] was “inactive”. Moreover, in assay [21], the result was inactive. The pIC50 in [1] is 5.90; in assay [2] it was 6.28.
For the compound `COc1ccc(OC)c(C(=O)/C=C/c2ccc(C(=O)NC(C)C)cc2)c1`, the Activity in assay [6] was 22.3%; in assay [7], 21.2%; in [8] it was 44.9%; in assay [9] it was 36.73%; in [10] it was 25.43%; in assay [13] it was 27.2%. The Activity was 38.85% in [14]; 30.3% in assay [16]; 1.84% in [17]; 24.2% in [18]; 14.26% in assay [19]; 22.6% in [20]. Besides, the Activity was determined as 19.22% in assay [22], 25.83% in assay [23], 9.25% in assay [25] and 16.09% in [28]. Further, the pIC50 in assay [1] was 5.71; in [2], 5.80.
As to `COc1ccc(OC)c(C(/C=C/c2ccc(C(=O)NC3CC3)cc2)=N/C2CC2)c1`, the values for the pIC50 in assay [1] and in [2] were 5.45 and 5.37, respectively.
